Screening data deposited in PubChem by several laboratories.
Most compounds without a hit are left out; they make up all but 1.5% or so of the library.
MDM2 E3 inh: Mdm2 E3 ligase (human) inhibition | Q00987 | cell-based MDM2 ubiquitination luciferase reporter, 2 h; 0 = plate control, 100 = twice control, blank-subtracted | signal enhancement, % at 5 µM | 210,000 compounds, 0.11% hits | AID 1230;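 active = signal enhancement of 30% or more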;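 note: luminescence tracks abundance of the self-degrading MDM2-luciferase fusion protein; higher signal means inhibition of MDM2 E3 ligase activity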
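Buffer or medium: Cells held in DMEM | Assay system: Stable mammalian line carrying autodegrading MDM2–luciferase fusion reporter | Quantity: 2000 cells/well | Times: 4 h settle plus 2 h compound, 37 °C | Doses: One concentration, 5 µM, with 0.2% DMSO | Technique: Luminescence with SteadyLite reagent, 15 min at room temperature | Benchmarks: Plate controls and plate blanks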
Wee1 stabilizer: blocks degradation of human Wee1 kinase. HeLa Luc-Wee1K328M stability, luciferase luminescence; 100% = proteasome inhibitor MG132 effect. reporter increase, % at 5 µM. 220,000 compounds, 1.2% hits. AID 1321;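 active = activation above the mean of all tested compounds plus 3 SD, set per screening run, cut at about 8.8% in these data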;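 note: cells exposed to compound for 20 h before luminescence read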
Target sequence (P30291 whole entry K328M): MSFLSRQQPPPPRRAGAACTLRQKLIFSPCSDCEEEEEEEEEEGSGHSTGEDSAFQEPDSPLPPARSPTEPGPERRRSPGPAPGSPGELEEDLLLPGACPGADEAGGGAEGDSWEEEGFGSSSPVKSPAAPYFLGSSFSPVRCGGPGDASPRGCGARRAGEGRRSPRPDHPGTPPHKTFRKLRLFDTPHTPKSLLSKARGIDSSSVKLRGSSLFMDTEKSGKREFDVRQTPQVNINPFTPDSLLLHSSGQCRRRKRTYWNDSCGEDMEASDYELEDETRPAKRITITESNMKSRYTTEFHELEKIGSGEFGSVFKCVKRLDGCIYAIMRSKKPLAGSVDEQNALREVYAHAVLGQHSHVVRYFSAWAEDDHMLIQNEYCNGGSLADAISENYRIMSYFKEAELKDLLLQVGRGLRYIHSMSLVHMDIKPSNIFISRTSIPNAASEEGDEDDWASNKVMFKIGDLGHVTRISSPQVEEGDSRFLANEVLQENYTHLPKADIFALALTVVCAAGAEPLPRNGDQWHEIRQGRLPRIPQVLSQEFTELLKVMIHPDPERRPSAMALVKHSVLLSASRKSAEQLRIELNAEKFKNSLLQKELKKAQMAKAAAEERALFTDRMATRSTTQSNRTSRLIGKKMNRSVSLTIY
Hsp70 activator: transcriptional activators of Hsp70; HeLa Hsp70 promoter luciferase reporter, luminescence; scaled: vehicle 0, proteasome-inhibitor control 100%; activation, % at 10 µM; 200,000 compounds, 0.04% hits; AID 1203;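 active = activation above the mean across all tested compounds plus 3 SD, cutoff set per campaign, cut at about 5.5% in these data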
Pf gamet viab: inhibitors of late stage P. falciparum gametocyte viability. P. falciparum stage V gametocytes, ATP luminescence, 24 h. inhibition, % at 10.9 µM. 150,000 compounds, 0.065% hits. AID 743093;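 active = inhibition above the mean plus 3 SD of compounds within the control limits, set per campaign, cut at about 38% in these data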
Calpain2 inh: calpain II (pig) inhibition | 220,000 compounds, 0.37% hits | purified calpain II, fluorogenic peptide substrate, 30 min | inhibition, % at 16 µM;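 active = inhibition above about 50%, limit read from the data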
Of the large screens only hits and unclear results are named; the others gave an inactive call.

Nc1cccc2c1C(=O)N(C(=O)/C=C/c1cccc(Br)c1)C2=O	MDM2 E3 inh 35 (no result: Hsp70 activator)
COc1ccc(CNc2cccnc2)c(OC)c1OC	none (no result: MDM2 E3 inh, Wee1 stabilizer, Hsp70 activator, Calpain2 inh)
Cc1nc(NC(=O)/C=C/c2ccco2)sc1C	Wee1 stabilizer 8.9 (no result: Pf gamet viab)
CN(NS(=O)(=O)c1ccc(Cl)cc1)c1nc(C(F)(F)F)nc2ccccc12	none (no result: Pf gamet viab)
O=C1c2ccccc2C(=O)N1CCc1csc(-c2cccc(Cl)c2)n1	Calpain2 inh 59
CN(NS(=O)(=O)c1ccc(Cl)cc1)c1cnn(C)c(=O)c1Cl	Wee1 stabilizer 9.9 (no result: Hsp70 activator)
Cc1ccc(CN2CCNC(=O)C2CC(=O)NCCCn2ncc3ccccc32)o1 (stereo not given)	Wee1 stabilizer 14.9
Cc1ccc(Cl)c(OCC(=O)Nc2sc(C)c(C)c2C#N)c1	Wee1 stabilizer 8.8
CCc1sc(C(=O)Nc2cccc(C(C)=O)c2)cc1C	none (no result: Pf gamet viab)
CCOc1ccccc1N1CC(O)=C(c2nc3ccccc3s2)C1=N	Wee1 stabilizer 10
O=C(Cn1cc(C(=O)c2ccco2)c2ccccc21)Nc1ccccc1	Calpain2 inh 61 (no result: Pf gamet viab)
Cc1ccc(-c2noc(CCCN3C(=O)c4ccccc4C3=O)n2)cc1	none
O=C1COc2ccc(C(=O)COC(=O)Cc3ccsc3)cc2N1	Wee1 stabilizer 10
COC(=O)c1ccccc1NC(=O)Nc1cc(C)ccn1	none
O=C(NCCSc1ccc(Cl)cc1)c1ccc(CN2CCOCC2)cc1	none
CCOC(=O)C1CCN(c2ncnc3c2cnn3-c2ccc(OC)cc2)CC1	Wee1 stabilizer 9.1
O=C(NCCN1CCOCC1)c1ccc2c(c1)N(Cc1ccccc1)C(=O)CS2	none
O=C(Nc1ccc2c(c1)OCCO2)c1cc2sccc2n1Cc1ccccc1	none
O=C1c2ccccc2C(=O)N1CCCCCc1nc(-c2ccccc2)no1	Calpain2 inh 64 (no result: Pf gamet viab)
CC(=O)c1ccc(Nc2cc(C)nc3c(C)cc(C)cc23)cc1	Wee1 stabilizer 11
COc1ccc2c(=O)cc(-c3ccccc3F)oc2c1	Wee1 stabilizer 9.4 (no result: Hsp70 activator)
CC(C)N(Cc1nc(-c2ccc(Cl)cc2)no1)C(=O)CCCN1C(=O)c2ccccc2C1=O	Calpain2 inh 65 (no result: Pf gamet viab)
Cc1ccc(C(=O)Nc2ccccc2C(=O)O)cc1S(=O)(=O)Nc1ccc(Br)cc1	none (no result: MDM2 E3 inh, Wee1 stabilizer, Hsp70 activator, Calpain2 inh)
Oc1ccc(Cl)cc1CNCC1CCCCC1	none (no result: MDM2 E3 inh, Wee1 stabilizer, Hsp70 activator, Calpain2 inh)
CCN1C(=O)/C(=C\c2cccn2-c2ccc([N+](=O)[O-])cc2)N(CC)C1=S	Wee1 stabilizer 9.5 (no result: MDM2 E3 inh)
O=C(COC(=O)Cc1ccc(F)cc1)NCc1ccco1	Pf gamet viab 49
CCCCCCCN1CCN=C1Nc1ccccc1	none (no result: MDM2 E3 inh, Wee1 stabilizer, Hsp70 activator, Calpain2 inh)
CCC(C)(C)NC(=O)C(c1ccncc1)N(Cc1cccs1)C(=O)Cn1nnc2ccccc21 (stereo not given)	none (no result: Pf gamet viab)
CN(CC(=O)Nc1ccc(N2CCOCC2)cc1)C(=O)CC(c1ccccc1)c1ccccc1	Wee1 stabilizer 10
CC(=O)c1sc(NC(=O)c2ccc(F)cc2)nc1-c1ccccc1	none
COc1c(Br)cc(/C=N/n2c(-c3ccccc3)n[nH]c2=S)c(O)c1Br	none (no result: MDM2 E3 inh, Wee1 stabilizer, Hsp70 activator, Calpain2 inh)
COc1ccccc1C(=O)O/N=C(/C)c1ccc(N2C(=O)C3CCCCC3C2=O)cc1 (stereo not given)	Calpain2 inh 54.1
Cn1c(=O)n(C)c2cc(S(=O)(=O)O)ccc21	Wee1 stabilizer 9.0 (no result: Pf gamet viab)
Cc1cccc(-c2nsc(SCC(=O)NCC3CCCO3)n2)c1 (stereo not given)	Wee1 stabilizer 9.5
COc1cc(/C=C/c2noc(-c3ccccc3O)n2)ccc1OC(C)=O	none (no result: Hsp70 activator)
O=C(O)CC(CC(=O)Nc1ccc(N2CCOCC2)cc1)c1ccccc1 (stereo not given)	none (no result: Hsp70 activator)
Cc1cccc(OCc2nnc(SC(C)C(=O)O)n2-c2ccccc2)c1 (stereo not given)	none (no result: MDM2 E3 inh, Wee1 stabilizer, Hsp70 activator, Calpain2 inh)
Nc1c(C(=O)c2ccccc2)sc2nsc(SCCN3CCOCC3)c12	none (no result: Hsp70 activator)
C(=N\NC1=Nc2cccc3cccc1c23)/c1ccccc1	Wee1 stabilizer 8.9
O=C(O)c1cccc(Cn2c(Cl)c(/C=N/NC(=O)c3cc4ccccc4cc3O)sc2=O)c1	Calpain2 inh 59 (no result: Hsp70 activator)
O=C(COC(=O)/C=C/c1ccc(Cl)cc1Cl)NCc1ccco1	Wee1 stabilizer 9.7
CCC(C(=O)NC1CCCC1)N(C(=O)Cn1nnc(-c2ccc(C)o2)n1)c1cnc2ccccc2c1 (stereo not given)	Wee1 stabilizer 9.8
Cc1[nH]n2c(=O)cc(C(C)(C)C)nc2c1-c1ccccc1	Wee1 stabilizer 9.1
C/C(=N/NC(=O)c1cc(-c2cccc([N+](=O)[O-])c2)n[nH]1)c1ccc(Cl)cc1	Calpain2 inh 68
O=C(CCCSc1nc2ccccc2[nH]1)NC1CCCCC1	Wee1 stabilizer 9.4
Cc1c(Cl)sn(-c2ccc(Cl)cc2)c1=O	none
O=C(/C=C/c1ccccc1Cl)c1ccc(O)cc1	none (no result: Hsp70 activator, Pf gamet viab)
Cc1nnc(SCC(=O)Nc2nc3c(s2)CC(C)CC3)s1 (stereo not given)	Wee1 stabilizer 8.9 (no result: Pf gamet viab)
O=C(COc1ccc(Cl)cc1Cl)N/N=C/c1ccc(OC2OC(CO)C(O)C(O)C2O)cc1 (stereo not given)	none (no result: Hsp70 activator)
CCCCNC(=O)CN(c1cc(C(F)(F)F)ccc1Cl)S(C)(=O)=O	none (no result: Pf gamet viab)
COC(=O)C1=C(C(=O)OC)[C@@H]2N(C)c3ccc(OC)cc3[C@@]23C[C@@H](C(=O)OC)N=C3N1	MDM2 E3 inh 35.8 (no result: Wee1 stabilizer, Hsp70 activator)
Cc1ccc(C(=O)Nc2ccc3cn[nH]c3c2)cc1S(=O)(=O)N1CCOCC1	Wee1 stabilizer 9.7 (no result: MDM2 E3 inh)
